Results on 39 compounds are retold here after ChEMBL document CHEMBL3734652, “Pyrrolo[3,4-c]pyridine-1,3(2H)-diones: A Novel Antimycobacterial Class Targeting Mycobacterial Respiration” (J Med Chem, 2015).

One may read the MIC90 as an inhibitory concentration at the 90% level, which refers to growth in some studies and to a panel of isolates in others. For orientation: IC50 means the concentration that inhibits the measured activity by half.

Molecules are shown by their SMILES. Values after ≈ are worked out from the molar mass of the structure shown.

Data set [1] is described as follows: Kinetic solubility in FaSSIF at pH 6.5 after 2 hours at 25 degC by shake flask method. The format is physicochemical. Particulars: read-out: Kinetic_solubility.
Data set [2] relates to Mycobacterium tuberculosis. Put plainly: Antimicrobial activity against Mycobacterium tuberculosis H37RvMA under GAST/Fe medium assessed as growth inhibition after 14 days by alamar blue assay. The format is functional. Particulars: 336 h. The procedure, abridged: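 Broth microdilution in GAST/Fe medium against fully virulent Mtb H37RvMa or its derived strains (cytochrome bd oxidase deletion ΔcydKO; qcrB Ala317Thr point mutant). Plates were incubated 14 days, growth was read by Alamar Blue, and MIC90 was taken as the potency value.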
Background: Alamar Blue is a resazurin reagent that responds to reducing activity.

Data set [3] is described as follows: Metabolic stability in human liver microsomes assessed as residual compound at 0.1 uM after 30 mins by LC-MS/MS method in presence or absence of NADPH. The format is ADME. Particulars: read-out: Stability. In general terms: Liver microsomes are vesicles of endoplasmic reticulum, rich in cytochrome P450 enzymes.
Data set [4] deals with Vero. Put plainly: Cytotoxicity against African green monkey Vero cells assessed as cell viability by MTT assay. The format is cell-based. As to conditions: Chlorocebus sabaeus. An outline of the steps: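 VERO kidney epithelial cells from African green monkey were exposed to compounds at concentrations up to 100 μM, and IC₅₀ was reported.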
A general note: Tetrazolium dyes change colour on reduction, which living cells bring about.

Data set [5] in a line: Metabolic stability in rat liver microsomes assessed as residual compound at 0.1 uM after 30 mins by LC-MS/MS method in presence or absence of NADPH. The format is ADME. Particulars: read-out: Stability.
Data set [6] can be described thus: Metabolic stability in mouse liver microsomes assessed as residual compound at 0.1 uM after 30 mins by LC-MS/MS method in presence or absence of NADPH. The format is ADME. Particulars: read-out: Stability.

Consider `Cc1noc(-c2nc(C)c3c(c2N)C(=O)N(C(C)c2ccccc2)C3=O)n1` (stereo not given), for which, in data set [1], the solubility kinetic at 2 h came to 10.9 µM (≈ 3.96 µg/mL). Besides, in data set [2], the MIC90 turned out to be 1.25 µM (≈ 0.454 µg/mL).
As to `Cc1noc(-c2nc(C)c3c(c2N)C(=O)N(Cc2ccc(OC(F)F)cc2)C3=O)n1`, the solubility kinetic at 2 h in data set [1] is less than 5 µM. In data set [2], the MIC90 was less than 0.156 µM.
Regarding `Cc1noc(-c2nc(C)c3c(c2N)C(=O)N(Cc2ccc(Br)cc2)C3=O)n1`, the solubility kinetic at 2 h in data set [1] is less than 5 µM. For the same compound, in data set [2], the MIC90 is less than 0.156 µM.
On to `CNC(=O)c1nc(C)c2c(c1N)C(=O)N(Cc1ccccc1)C2=O`, for which the solubility kinetic at 2 h in data set [1] worked out at 41 µM (≈ 13.3 µg/mL). In addition, the MIC90 in data set [2] is more than 160 µM.
Take `Cc1nc(C(=O)N(C)C)c(N)c2c1C(=O)N(Cc1ccccc1)C2=O`: the remaining at 0.5 h, 0.1 µM in data set [3] turned out to be 72%; in data set [5], 51%; in data set [6] it was 47%. For the same compound, the IC50 in data set [4] was more than 100 µM. Also, the solubility kinetic at 2 h in data set [1] is 172 µM (≈ 58.2 µg/mL). In addition, in data set [2], the MIC90 was more than 160 µM.
Consider `Cc1noc(-c2nc(C)c3c(c2N)C(=O)N(Cc2ccc(SC(F)(F)F)cc2)C3=O)n1`, for which the solubility kinetic at 2 h in data set [1] is less than 5 µM. For the same compound, the MIC90 in data set [2] amounted to 1.2 µM (≈ 0.539 µg/mL).
`Cc1noc(-c2nc(C)c3c(c2N)C(=O)N(Cc2ccc(N(C)C)cc2)C3=O)n1`: the solubility kinetic at 2 h in data set [1] is 7.4 µM (≈ 2.9 µg/mL). The MIC90 in data set [2] came out at 20 µM (≈ 7.85 µg/mL).
As for `COc1ccccc1CN1C(=O)c2c(C)nc(-c3nc(C)no3)c(N)c2C1=O`, the solubility kinetic at 2 h in data set [1] is less than 5 µM. Besides, in data set [2], the MIC90 was determined as 0.31 µM (≈ 0.118 µg/mL).
In the case of `Cc1noc(-c2nc(C)c3c(c2N)C(=O)N(Cc2ccccc2Cl)C3=O)n1`, the solubility kinetic at 2 h in data set [1] is less than 5 µM. In data set [2], the MIC90 was determined as 1.25 µM (≈ 0.48 µg/mL).
On to `Cc1nc(C(=O)OC2CC2)c(N)c2c1C(=O)N(Cc1ccccc1)C2=O`, for which the values for the remaining at 0.5 h, 0.1 µM in data set [3], in data set [5] and in data set [6] were 61%, 9.6% and 36%, respectively. Further, the solubility kinetic at 2 h in data set [1] worked out at 202 µM (≈ 71 µg/mL). For the same compound, in data set [2], the MIC90 was determined as 1.25 µM (≈ 0.439 µg/mL).
As for `CCOC(=O)c1ncc2c(c1N)C(=O)N(Cc1ccccc1)C2=O`, the MIC90 in data set [2] is 20 µM (≈ 6.51 µg/mL).
Turning to `Cc1noc(-c2nc(C)c3c(c2N)C(=O)N(Cc2ccc(-c4ccncc4)cc2)C3=O)n1`, the solubility kinetic at 2 h in data set [1] was less than 5 µM. In data set [2], the MIC90 worked out at 160 µM (≈ 68.2 µg/mL).
For `Cc1noc(-c2nc(C)c3c(c2N)C(=O)N(Cc2ccc(S(C)(=O)=O)cc2)C3=O)n1` the same measures were less than 5 µM and 0.31 µM (≈ 0.133 µg/mL).
`Cc1noc(-c2nc(C)c3c(c2N)C(=O)N(Cc2ccc(Cl)cn2)C3=O)n1`: the solubility kinetic at 2 h in data set [1] is less than 5 µM. Also, the MIC90 in data set [2] was 2.5 µM (≈ 0.962 µg/mL).
On the same counts, the results for `Cc1noc(-c2nc(C)c3c(c2N)C(=O)N(Cc2ccc(Cl)cc2)C3=O)n1` are less than 5 µM and 0.62 µM (≈ 0.238 µg/mL).
Turning to `CCOC(=O)c1nc(C)c2c(c1N)C(=O)N(c1ccccc1)C2=O`, the solubility kinetic at 2 h in data set [1] was found to be 5 µM (≈ 1.63 µg/mL). The MIC90 in data set [2] was more than 160 µM.
For `COC(=O)c1nc(C)c2c(c1N)C(O)N(Cc1ccccc1)C2=O` (stereo not given), the remaining at 0.5 h, 0.1 µM was found to be 55% in data set [3], 70% in data set [5] and 69% in data set [6]. Moreover, the concentration for half-maximal inhibition (IC50) in data set [4] was more than 100 µM. Further, the solubility kinetic at 2 h in data set [1] came out at 200 µM (≈ 65.5 µg/mL). In data set [2], the MIC90 worked out at 2.5 µM (≈ 0.818 µg/mL).
`Cc1noc(-c2nc(C)c3c(c2N)C(=O)N(Cc2ccc(C(N)=O)cc2)C3=O)n1`: the solubility kinetic at 2 h in data set [1] was less than 5 µM. The MIC90 in data set [2] is more than 160 µM.
In the case of `Cc1noc(-c2nc(C)c3c(c2N)C(=O)N(Cc2cccc(C(F)(F)F)c2)C3=O)n1`, in data set [1], the solubility kinetic at 2 h was less than 5 µM. The MIC90 in data set [2] is less than 0.156 µM.
Consider `Cc1noc(-c2nc(C)c3c(c2N)C(=O)N(Cc2ccc(CO)cc2)C3=O)n1`, for which, in data set [1], the solubility kinetic at 2 h was less than 5 µM. The MIC90 in data set [2] turned out to be 0.62 µM (≈ 0.235 µg/mL).
`Cc1noc(-c2nc(C)c3c(c2N)C(=O)N(Cc2ccc(Oc4ccc(F)cc4)cc2)C3=O)n1`: the solubility kinetic at 2 h in data set [1] was found to be 23.8 µM (≈ 10.9 µg/mL). Besides, the MIC90 in data set [2] is less than 0.156 µM.
With `COc1ccc(CN2C(=O)c3c(C)nc(-c4nc(C)no4)c(N)c3C2=O)cc1`, in data set [1], the solubility kinetic at 2 h was less than 5 µM. Also, in data set [2], the MIC90 was less than 0.156 µM.
As to `Cc1noc(-c2nc(C)c3c(c2N)C(=O)N(Cc2cccc(F)c2)C3=O)n1`, the solubility kinetic at 2 h in data set [1] is less than 5 µM. In addition, the MIC90 in data set [2] was less than 0.156 µM.
For `Cc1noc(-c2nc(C)c3c(c2N)C(=O)N(Cc2ccc(C(F)(F)F)cc2)C3=O)n1` the same measures were less than 5 µM and 20 µM (≈ 8.35 µg/mL).
Take `Cc1nc(C(=O)NO)c(N)c2c1C(=O)N(Cc1ccccc1)C2=O`: the remaining at 0.5 h, 0.1 µM came to 80% in data set [3], 46% in data set [5] and 58% in data set [6]. In data set [2], the MIC90 is more than 160 µM.
As to `Cc1noc(-c2nc(C)c3c(c2N)C(=O)N(Cc2ccc(-n4cccn4)cc2)C3=O)n1`, the solubility kinetic at 2 h in data set [1] was less than 5 µM. Further, in data set [2], the MIC90 was 40 µM (≈ 16.6 µg/mL).
For `Cc1noc(-c2nc(C)c3c(c2N)C(=O)N(CC2CCNCC2)C3=O)n1`, the solubility kinetic at 2 h in data set [1] turned out to be 160 µM (≈ 57 µg/mL). In data set [2], the MIC90 was more than 160 µM.
Regarding `Cc1noc(-c2nc(C)c3c(c2N)C(=O)N(Cc2ccncc2)C3=O)n1`, the solubility kinetic at 2 h in data set [1] worked out at 26.4 µM (≈ 9.25 µg/mL). Also, the MIC90 in data set [2] was found to be 20 µM (≈ 7.01 µg/mL).
Consider `COC(=O)c1nc(C)c2c(c1N)C(=O)N(Cc1ccccc1)C2=O`, for which the solubility kinetic at 2 h in data set [1] came to 7.4 µM (≈ 2.41 µg/mL). Besides, in data set [2], the MIC90 was 0.15 µM (≈ 0.0488 µg/mL).
On to `Cc1noc(-c2nc(C)c3c(c2N)C(=O)N(Cc2ccc(OC(F)(F)F)cc2)C3=O)n1`, for which the solubility kinetic at 2 h in data set [1] was less than 5 µM. Moreover, in data set [2], the MIC90 stood at 0.62 µM (≈ 0.269 µg/mL).
For `CCCOC(=O)c1nc(C)c2c(c1N)C(=O)N(Cc1ccccc1)C2=O`, the remaining at 0.5 h, 0.1 µM in data set [3] was 3.4%; in data set [5], 3.3%; in data set [6], 8.8%. Besides, the solubility kinetic at 2 h in data set [1] was less than 5 µM. Besides, the MIC90 in data set [2] is less than 0.156 µM.
Take `Cc1noc(-c2nc(C)c3c(c2N)C(=O)N(Cc2ccc(F)cc2)C3=O)n1`: the solubility kinetic at 2 h in data set [1] is less than 5 µM. Also, the MIC90 in data set [2] was determined as 0.31 µM (≈ 0.114 µg/mL).
As to `Cc1noc(-c2nc(C)c3c(c2N)C(=O)N(Cc2ccccc2F)C3=O)n1`, the solubility kinetic at 2 h in data set [1] is less than 5 µM. The MIC90 in data set [2] came to 0.3 µM (≈ 0.11 µg/mL).
As for `Cc1noc(-c2nc(C)c3c(c2N)C(=O)N(Cc2ccc(N4CCCC4=O)cc2)C3=O)n1`, the solubility kinetic at 2 h in data set [1] was less than 5 µM. For the same compound, in data set [2], the MIC90 is more than 160 µM.
`Cc1noc(-c2nc(C)c3c(c2N)C(=O)N(Cc2ccccc2C(F)(F)F)C3=O)n1`: in data set [1], the solubility kinetic at 2 h was less than 5 µM. In addition, the MIC90 in data set [2] is more than 160 µM.
Consider `CO[C@H]1/C=C/O[C@@]2(C)Oc3c(C)c(O)c4c(O)c(c(/C=N/N5CCN(C)CC5)c(O)c4c3C2=O)NC(=O)/C(C)=C\C=C\[C@H](C)[C@H](O)[C@@H](C)[C@@H](O)[C@@H](C)[C@H](OC(C)=O)[C@@H]1C` [RIFAMPIN], for which, in data set [2], the MIC90 is 0.009 µM (≈ 0.00741 µg/mL).
For `Cc1nc(C#N)c(N)c2c1C(=O)N(Cc1ccccc1)C2=O`, the remaining at 0.5 h, 0.1 µM in data set [3] was determined as 98%; in data set [5], 100%; in data set [6] it was 99%. The solubility kinetic at 2 h in data set [1] is less than 5 µM. Besides, in data set [2], the MIC90 is more than 160 µM.
With `Cc1noc(-c2nc(C)c3c(c2N)C(=O)N(Cc2ccc(C#N)cc2)C3=O)n1`, the solubility kinetic at 2 h in data set [1] is less than 5 µM. The MIC90 in data set [2] is more than 160 µM.
`Cc1noc(-c2nc(C)c3c(c2N)C(=O)N(CC2CCOCC2)C3=O)n1`: the solubility kinetic at 2 h in data set [1] was found to be 5.7 µM (≈ 2.04 µg/mL). Also, the MIC90 in data set [2] turned out to be 20 µM (≈ 7.15 µg/mL).
